Reference: ChEMBL document CHEMBL1144451, “Polyamine-vectored iron chelators: the role of charge” (J Med Chem, 2005)
pIC50, pKi: −log10 of the molar value.

Legend:
[1] = Iron clearing efficiency in bile of rodents following a subcutaneous dosage of 300 umol/kg; format: functional
Procedure, shortened: (§1)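 Bile-duct-cannulated rats given a subcutaneous dose of 300 µmol/kg, equivalent in iron-binding capacity to 450 µmol/kg of the 3:1 ligands. Chelator-induced iron excretion measured in both bile and urine. Bile collected as multiple samples to follow excretion kinetics.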

[2] = Iron clearing efficiency in urine of rodents following a subcutaneous dosage of 300 umol/kg; format: functional; procedure, shortened: as §1
L1210 [3] = experiment: Intracellular concentration was determined in murine L1210 cells after treatment with 100 uM compound for 4 hrs; format: functional, cell-based; details: Mus musculus
Procedure, shortened: (§2)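 Murine leukemia L1210 cells exposed to the compound, 48 h unless another time is indicated. Intracellular level measured as pmol/10^6 cells. Converted to concentration using about 1 µL volume per 10^6 untreated cells.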

L1210 [4] = experiment: Inhibitory concentration against growth of murine L1210 cells at 48 hours; format: functional, cell-based; details: Mus musculus, L1210, 48 h
Procedure, shortened: (§3)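 Proliferation of murine leukemia L1210 cells measured after 48 h or 96 h exposure. IC50 reported as the mean of at least two experiments. Variation from the mean was typically 10–25% for the 96-h values.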

L1210 [5] = experiment: Inhibitory concentration against growth of murine L1210 cells at 96 hours; format: functional, cell-based; details: Mus musculus, L1210, 96 h; procedure, shortened: as §3
L1210 [6] = experiment: Ability to compete with [3H]SPD for the polyamine transport apparatus in L1210 cells; format: functional, cell-based, Mus musculus
L1210 [7] = experiment: Ratio of intracellular concentration to that of treatment concentration in L1210 cells; format: functional, Mus musculus
[8] = Iron clearing efficiency in bile-duct-cannulated rodents following a subcutaneous dosage of 300 umol/kg; format: functional; procedure, shortened: as §1
L1210 [9] = experiment: Intracellular concentration was determined in murine L1210 cells after treatment with 100 uM compound for 48 h; format: functional, cell-based; details: Mus musculus; procedure, shortened: as §2
L1210 [10] = experiment: Intracellular concentration was determined in murine L1210 cells after treatment with 100 uM compound for 48 hrs; format: functional, cell-based; details: Mus musculus; procedure, shortened: as §2
[11] = Iron clearing efficiency in urine of rodents following a subcutaneous dosage of 450 umol/kg; format: ADME; details: rodentia, in vivo, sc
Procedure, shortened: (§4)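 Bile-duct-cannulated rat model. Drug given sc at 450 µmol/kg, set for equivalent iron-binding capacity. Chelator-promoted iron excretion measured in both bile and urine. Multiple bile samples collected, so the kinetics of iron excretion could be followed.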

[12] = Iron clearing efficiency in bile of rodents following a subcutaneous dosage of 450 umol/kg; format: ADME; details: rodentia, in vivo, sc; procedure, shortened: as §4
L1210 [13] = experiment: Intracellular concentration was determined in murine L1210 cells after treatment with 0.2 uM compound for 48 h; format: functional, cell-based; details: Mus musculus; procedure, shortened: as §2
[14] = Iron clearing efficiency in bile-duct-cannulated rodents following a subcutaneous dosage of 450 umol/kg; format: ADME; details: rodentia, in vivo, sc; procedure, shortened: as §4
[15] = Iron clearing efficiency in bile-duct-cannulated rodents following a subcutaneous dosage of 450 umol/kg (iron excretion delayed until ~18 hours after administration); format: functional
L1210 [16] = experiment: Intracellular concentration was determined in murine L1210 cells after treatment with 30 uM compound for 48 h; format: functional, cell-based; details: Mus musculus; procedure, shortened: as §2
L1210 [17] = experiment: Intracellular concentration was determined in murine L1210 cells after treatment with 50 uM compound for 48 h; format: functional, cell-based; details: Mus musculus
Procedure, shortened: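 Murine leukemia L1210 cells exposed to compound for 48 h unless otherwise indicated. Intracellular concentration expressed as pmol/10^6 cells; 10^6 untreated cells taken as about 1 µL volume. Mean of at least two or three experiments, variation typically less than 10%.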

Molecule `C[C@]1(C(=O)O)CSC(c2ccc(OCCCCNCCCNCCCN)cc2O)=N1` has an Efficiency [1] of 99%, an Efficiency [2] of 1% and a Concentration (pmol/10E6 cells) (L1210 [3]) of 71. The pIC50 (L1210 [4]) was 4.40, the pIC50 (L1210 [5]) was 4.40 and the pKi (L1210 [6]) was 4.14. It also gave a Ratio (L1210 [7]) of 0.7 and an Efficiency [8] of 9.2%.
For `FC(F)(F)CNCCCNCCCCNCCCNCC(F)(F)F`, the Concentration (pmol/10E6 cells) (L1210 [9]) was less than 20, the pIC50 (L1210 [5]) was less than 4.00 and the Ratio (L1210 [7]) was less than 0.2.
For `C[C@]1(C(=O)O)CSC(c2ccc(O)cc2O)=N1` [DEFERITRIN], the Concentration (pmol/10E6 cells) (L1210 [9]) was less than 50, the Efficiency [1] was 93% and the Efficiency [2] was 7%. The pIC50 (L1210 [4]) was 4.72, the pIC50 (L1210 [5]) was 4.70 and the pKi (L1210 [6]) was less than 3.30. The Ratio (L1210 [7]) was less than 0.5 and the Efficiency [8] was 1.1%.
For `COC(=O)c1ccc(C(=O)NCCCNCCCCNCCCN)cc1`, the pIC50 (L1210 [4]) was less than 4.00, the pIC50 (L1210 [5]) was less than 4.00 and the pKi (L1210 [6]) was 5.51. The Ratio (L1210 [7]) was 4.3 and the Concentration (pmol/10E6 cells) (L1210 [10]) was 430.
`Cc1c(O)c(=O)ccn1CCCNCCCCNCCCN` gave an Efficiency [11] of 47%, an Efficiency [12] of 53% and a Concentration (pmol/10E6 cells) (L1210 [13]) of 390. For the same molecule, the Efficiency [14] was 1.8%, the Efficiency [15] was less than 0.5% and the pIC50 (L1210 [4]) was 6.70. For the same molecule, the pKi (L1210 [6]) was 5.43 and the Ratio (L1210 [7]) was 1950.
Molecule `CCNCCCNCCCCNCCCNCC` [BIS(ETHYL)SPERMINE] has a Concentration (pmol/10E6 cells) (L1210 [16]) of 400 and a Ratio (L1210 [7]) of 13.3.
With `Cc1c(O)c(=O)ccn1C` [DEFERIPRONE] the Efficiency [11] was 26%, the Efficiency [12] was 74% and the Efficiency [14] was 2.2%. The pIC50 (L1210 [4]) was 4.34, the pIC50 (L1210 [5]) was 4.26 and the Concentration (pmol/10E6 cells) (L1210 [17]) was 1. The pKi (L1210 [6]) was less than 3.30 and the Ratio (L1210 [7]) was 0.02.
In the case of `NCCCNCCCCNCCCNC(=O)c1ccc(C(=O)O)cc1`, the Concentration (pmol/10E6 cells) (L1210 [9]) was less than 70, the pIC50 (L1210 [4]) was less than 4.00 and the pIC50 (L1210 [5]) was less than 4.00. It also gave a pKi (L1210 [6]) of 4.57 and a Ratio (L1210 [7]) of less than 0.7.
For `CCOC(=O)[C@@]1(C)CSC(c2ccc(OCCCCNCCCNCCCN)cc2O)=N1`, the Efficiency [1] was 97%, the Efficiency [2] was 3% and the Concentration (pmol/10E6 cells) (L1210 [3]) was 2980. For the same molecule, the pIC50 (L1210 [4]) was 5.82, the pIC50 (L1210 [5]) was 5.82 and the pKi (L1210 [6]) was 5.24. For the same molecule, the Concentration (pmol/10E6 cells) (L1210 [10]) was 947 and the Efficiency [8] was 13.6%.
